Assay results taken from ChEMBL document CHEMBL1641513, “Synthesis of sugars embodying conjugated carbonyl systems and related triazole derivatives from carboxymethyl glycoside lactones. Evaluation of their antimicrobial activity and toxicity” (Bioorg Med Chem, 2011).
≈ marks a conversion by molar mass, not a printed value. Where “and” joins values, the source holds several entries; their conditions need not be identical. Equal values may be shown once.

How the values were obtained:
Aspergillus niger = assay: Antifungal activity against Aspergillus niger ATCC 16404 after 24 to 48 hrs by paper disk diffusion assay; type: functional
Procedure, shortened: (§1)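 Fungal disk diffusion per CLSI. Overnight cultures spread on potato dextrose agar. 6.4 mm paper disks each loaded with 300 μg substance in 15 μL DMSO. Actidione and amphotericin B positive controls, DMSO negative control. Incubated 25 °C for 24–48 h. Inhibition-zone diameter averaged over two replicates, scored by diameter ranges.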

[1] = Antifungal activity against Penicillium aurantiogriseum ATCC 16025 after 24 to 48 hrs by paper disk diffusion assay; type: functional; procedure, shortened: as §1
[2] = Cytotoxicity against […] HII4E cells after 48 hrs by MTT assay; type: cell-based
Procedure, shortened: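 Adherent […] hepatoma cells attached 24 h in 96-well plates, then exposed to compound 24 h. H2O2 positive control, DMSO negative control. At 48 h of culture, MTT added (0.5 mg/mL final) for 3 h. Cells washed, formazan dissolved in DMSO with 20 min shaking at room temperature. Absorbance read at 550 nm, 620 nm reference.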

Bacillus subtilis = assay: Antibacterial activity against Bacillus subtilis ATCC 6633 after 24 hrs by paper disk diffusion assay; type: functional
Procedure, shortened: (§2)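 Disk diffusion per CLSI. Overnight bacterial cultures spread on nutrient agar. 6.4 mm paper disks each loaded with 300 μg substance in 15 μL DMSO. Chloramphenicol positive control, DMSO negative control. Incubated 37 °C, 24 h. Nearest inhibition-zone diameter measured, averaged over two replicates. Scored –(<12 mm) to +++++ (≥26 mm).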

Salmonella enteritidis = assay: Antibacterial activity against Salmonella enteritidis ATCC 13076 after 24 hrs by paper disk diffusion assay; type: functional, Salmonella enterica subsp. enterica serovar Enteritidis; procedure, shortened: as §2
Bacillus cereus = assay: Antibacterial activity against Bacillus cereus ATCC 11778 after 24 hrs by paper disk diffusion assay; type: functional; procedure, shortened: as §2
Listeria monocytogenes = assay: Antibacterial activity against Listeria monocytogenes ATCC 19115 after 24 hrs by paper disk diffusion assay; type: functional
Procedure, shortened: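 Disk diffusion per CLSI, overnight culture spread on tryptone soya agar. 6.4 mm paper disks each loaded with 300 μg substance in 15 μL DMSO. Chloramphenicol positive control, DMSO negative control. Incubated 37 °C, 24 h. Inhibition-zone diameter measured, averaged over two replicates, and scored by diameter ranges.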

Enterococcus faecalis = assay: Antibacterial activity against Enterococcus faecalis ATCC 7080 after 24 hrs by paper disk diffusion assay; type: functional; procedure, shortened: as §2
Staphylococcus aureus = assay: Antibacterial activity against Staphylococcus aureus ATCC 6538 after 24 hrs by paper disk diffusion assay; type: functional; procedure, shortened: as §2

C[C@@H]1[C@H](O)[C@@H](C)/C=C/C=C/C=C/C=C/C=C/C=C/C=C/[C@H](O[C@@H]2O[C@H](C)[C@@H](O)[C@H](N)[C@@H]2O)C[C@@H]2O[C@](O)(C[C@@H](O)C[C@@H](O)[C@H](O)CC[C@@H](O)C[C@@H](O)CC(=O)O[C@H]1C)C[C@H](O)[C@H]2C(=O)O [AMPHOTERICIN B]
diameter of the inhibition zone (DIZ) (Aspergillus niger): 22 mm | inhibition zone (IZ) (Aspergillus niger): 22 mm | inhibition zone (IZ) [1]: > 26 mm and 26 mm

O=C(CO[C@@H]1O[C@H](CO)[C@@H](O)[C@H](O)[C@H]1O)NCc1cn(Cc2ccccc2)nn1
IC50 [2]: 426 µg/mL (≈ 1040 µM)

CCCCCCCCCCCCNC(=O)CO[C@H]1O[C@H](COC(C)=O)C=C(OC(C)=O)C1=O
diameter of the inhibition zone (DIZ) (Bacillus subtilis): 40 mm | inhibition zone (IZ) (Bacillus subtilis): >=26 mm | diameter of the inhibition zone (DIZ) (Salmonella enteritidis): <12 mm | diameter of the inhibition zone (DIZ) (Aspergillus niger): 12 mm | inhibition zone (IZ) (Aspergillus niger): 12 mm | diameter of the inhibition zone (DIZ) (Bacillus cereus): 39 mm | inhibition zone (IZ) (Bacillus cereus): >=26 mm | diameter of the inhibition zone (DIZ) (Listeria monocytogenes): 17 mm | inhibition zone (IZ) (Listeria monocytogenes): 17 mm | inhibition zone (IZ) [1]: > 26 mm and 30 mm | diameter of the inhibition zone (DIZ) (Enterococcus faecalis): 24 mm | inhibition zone (IZ) (Enterococcus faecalis): 24 mm | IC50 [2]: 136 µg/mL (≈ 290 µM) | diameter of the inhibition zone (DIZ) (Staphylococcus aureus): 17 mm | inhibition zone (IZ) (Staphylococcus aureus): 17 mm

O=C(N[C@H](CO)[C@H](O)c1ccc([N+](=O)[O-])cc1)C(Cl)Cl [CHLORAMPHENICOL]
diameter of the inhibition zone (DIZ) (Bacillus subtilis): 40 mm | inhibition zone (IZ) (Bacillus subtilis): >=26 mm | diameter of the inhibition zone (DIZ) (Salmonella enteritidis): 41 mm | inhibition zone (IZ) (Salmonella enteritidis): >=26 mm | diameter of the inhibition zone (DIZ) (Bacillus cereus): 31 mm | inhibition zone (IZ) (Bacillus cereus): >=26 mm | diameter of the inhibition zone (DIZ) (Listeria monocytogenes): 33 mm | inhibition zone (IZ) (Listeria monocytogenes): >=26 mm | diameter of the inhibition zone (DIZ) (Enterococcus faecalis): 37 mm | inhibition zone (IZ) (Enterococcus faecalis): >=26 mm | diameter of the inhibition zone (DIZ) (Staphylococcus aureus): 36 mm | inhibition zone (IZ) (Staphylococcus aureus): >=26 mm

OO [HYDROGEN PEROXIDE]
IC50 [2]: 2 µg/mL (≈ 58.8 µM)

C=CCCCCn1cc(CNC(=O)CO[C@H]2O[C@H](CO)[C@H](O)[C@H](O)[C@H]2O)nn1
IC50 [2]: 394 µg/mL (≈ 984 µM)

CCOC(=O)/C=C1\C(OC(C)=O)=C[C@@H](COC(C)=O)O[C@@H]1OCC(=O)NCc1ccccc1
diameter of the inhibition zone (DIZ) (Bacillus subtilis): <12 mm | diameter of the inhibition zone (DIZ) (Salmonella enteritidis): <12 mm | diameter of the inhibition zone (DIZ) (Aspergillus niger): <12 mm | diameter of the inhibition zone (DIZ) (Bacillus cereus): <12 mm | diameter of the inhibition zone (DIZ) (Listeria monocytogenes): <12 mm | inhibition zone (IZ) [1]: 12 mm | diameter of the inhibition zone (DIZ) (Enterococcus faecalis): 24 mm | inhibition zone (IZ) (Enterococcus faecalis): 24 mm | IC50 [2]: 128 µg/mL (≈ 277 µM) | diameter of the inhibition zone (DIZ) (Staphylococcus aureus): <12 mm

C=CCCCCn1cc(CN(CC=C)C(=O)CO[C@H]2O[C@H](COCC=C)[C@H](OCC=C)[C@H](O)[C@H]2OCC=C)nn1
IC50 [2]: 1190 µg/mL (≈ 2120 µM)

CC(=O)OC[C@H]1O[C@@H](OCC(=O)NCc2cn(Cc3ccccc3)nn2)[C@H](O)[C@@H](OC(C)=O)[C@@H]1OC(C)=O
IC50 [2]: 505 µg/mL (≈ 945 µM)

CCOC(=O)/C=C1\C(OC(C)=O)=C[C@@H](COC(C)=O)O[C@@H]1OCC(=O)NCc1cn(Cc2ccccc2)nn1
IC50 [2]: 12000 µg/mL (≈ 22100 µM)

CC(=O)OC[C@@H]1C=C(OC(C)=O)C(=O)[C@@H](OCC(=O)NCc2ccccc2)O1
IC50 [2]: 163 µg/mL (≈ 416 µM)

C=CCCCCn1cc(CNC(=O)CO[C@H]2O[C@H](COC(C)=O)[C@H](OC(C)=O)[C@H](OC(C)=O)[C@H]2O)nn1
IC50 [2]: 63 µg/mL (≈ 120 µM)

C#CCNC(=O)CO[C@H]1O[C@H](COC(C)=O)C=C(OC(C)=O)C1=O
IC50 [2]: 282 µg/mL (≈ 831 µM)

C=CCNC(=O)CO[C@H]1O[C@H](COC(C)=O)C=C(OC(C)=O)/C1=C\C(=O)OCC
IC50 [2]: 352 µg/mL (≈ 856 µM)

C#CCNC(=O)CO[C@H]1O[C@H](COC(C)=O)C=C(OC(C)=O)/C1=C\C(=O)OCC
diameter of the inhibition zone (DIZ) (Bacillus subtilis): <12 mm | diameter of the inhibition zone (DIZ) (Salmonella enteritidis): <12 mm | diameter of the inhibition zone (DIZ) (Aspergillus niger): <12 mm | diameter of the inhibition zone (DIZ) (Bacillus cereus): <12 mm | diameter of the inhibition zone (DIZ) (Listeria monocytogenes): <12 mm | inhibition zone (IZ) [1]: < 12 mm | diameter of the inhibition zone (DIZ) (Enterococcus faecalis): 24 mm | inhibition zone (IZ) (Enterococcus faecalis): 24 mm | IC50 [2]: 257 µg/mL (≈ 628 µM) | diameter of the inhibition zone (DIZ) (Staphylococcus aureus): <12 mm

CCCCCCCCCCCCNC(=O)CO[C@@H]1O[C@H](COC(C)=O)C=C(OC(C)=O)C1=O
diameter of the inhibition zone (DIZ) (Bacillus subtilis): 21 mm | inhibition zone (IZ) (Bacillus subtilis): 18 mm | diameter of the inhibition zone (DIZ) (Salmonella enteritidis): 14 mm | inhibition zone (IZ) (Salmonella enteritidis): 14 mm | diameter of the inhibition zone (DIZ) (Aspergillus niger): 40 mm | inhibition zone (IZ) (Aspergillus niger): >=26 mm | diameter of the inhibition zone (DIZ) (Bacillus cereus): 16 mm | inhibition zone (IZ) (Bacillus cereus): 14 mm | diameter of the inhibition zone (DIZ) (Listeria monocytogenes): 14 mm | inhibition zone (IZ) (Listeria monocytogenes): 14 mm | inhibition zone (IZ) [1]: > 26 mm and 33 mm | diameter of the inhibition zone (DIZ) (Enterococcus faecalis): <12 mm | IC50 [2]: 45 µg/mL (≈ 95.8 µM) | diameter of the inhibition zone (DIZ) (Staphylococcus aureus): 13 mm | inhibition zone (IZ) (Staphylococcus aureus): 13 mm

C[C@@H]1C[C@@H]([C@H](O)CC2CC(=O)NC(=O)C2)C(=O)[C@@H](C)C1 [CYCLOHEXIMIDE]
diameter of the inhibition zone (DIZ) (Aspergillus niger): 43 mm | inhibition zone (IZ) (Aspergillus niger): >=26 mm | inhibition zone (IZ) [1]: > 26 mm and 26 mm

O=C(CO[C@H]1O[C@H](CO)[C@@H](O)[C@H](O)[C@H]1O)NCc1cn(Cc2ccccc2)nn1
IC50 [2]: 193 µg/mL (≈ 473 µM)

O=C(CO[C@H]1O[C@H](CO)[C@H](O)[C@H](O)[C@H]1O)NCc1cn(Cc2ccccc2)nn1
IC50 [2]: 617 µg/mL (≈ 1510 µM)

CC(=O)OC[C@@H]1C=C(OC(C)=O)C(=O)[C@@H](OCC(=O)NCc2cn(Cc3ccccc3)nn2)O1
IC50 [2]: 10300 µg/mL (≈ 21800 µM)

CCCCCCCCCCCCNC(=O)CO[C@H]1O[C@H](COC(C)=O)C=C(OC(C)=O)/C1=C\C(=O)OCC
diameter of the inhibition zone (DIZ) (Bacillus subtilis): 12 mm | inhibition zone (IZ) (Bacillus subtilis): 12 mm | diameter of the inhibition zone (DIZ) (Salmonella enteritidis): <12 mm | diameter of the inhibition zone (DIZ) (Aspergillus niger): <12 mm | diameter of the inhibition zone (DIZ) (Bacillus cereus): <12 mm | diameter of the inhibition zone (DIZ) (Listeria monocytogenes): <12 mm | inhibition zone (IZ) [1]: 12 mm | diameter of the inhibition zone (DIZ) (Enterococcus faecalis): 22 mm | inhibition zone (IZ) (Enterococcus faecalis): 22 mm | IC50 [2]: 76 µg/mL (≈ 141 µM) | diameter of the inhibition zone (DIZ) (Staphylococcus aureus): 20 mm | inhibition zone (IZ) (Staphylococcus aureus): 20 mm

CC(=O)OC[C@H]1O[C@H](OCC(=O)NCc2cn(Cc3ccccc3)nn2)[C@H](O)[C@@H](OC(C)=O)[C@@H]1OC(C)=O
IC50 [2]: 69 µg/mL (≈ 129 µM)

CC(=O)OC[C@H]1O[C@H](OCC(=O)NCc2cn(Cc3ccccc3)nn2)[C@H](O)[C@@H](OC(C)=O)[C@H]1OC(C)=O
IC50 [2]: 879 µg/mL (≈ 1640 µM)

C[S+](C)[O-] [DIMETHYL SULFOXIDE]
IC50 [2]: 199 µg/mL (≈ 2550 µM)
